# HSF1 activator – increases HSF-1 driven luciferase reporter signal. NIH3T3-HGL HSF-1 luciferase reporter, MG132, 8 h; 100% = twice DMSO control signal. activation, % at 9 µM. 1.7% of 300,000 active;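 active = mean replicate activation of at least 50% with a set share of replicates each reaching 50%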;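 also: 0% = median of the neutral control wells and 100% = twice that signal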
# Hsp70 act – Hsp70 transcriptional activation, primary screen; 0.04% of 200,000 active; HeLa Hsp70 promoter luciferase reporter, luminescence; scaled: vehicle 0, proteasome-inhibitor control 100%; activation, % at 10 µM;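 active = activation above the mean across all tested compounds plus 3 SD, cutoff set per campaign, cut at about 5.5% in these data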;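 also: 100% = MG132 at 30 µM as the positive control and 0% = DMSO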
# HSF1 inh – HSF1 inhibition; NIH3T3-HGL HSE-luciferase, MG132-induced, luminescence 8 h; stronger effect = lower value; activity change, negative = inhibition, % at 7.5 µM (by protocol); 0.77% of 300,000 active;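 active = more than half of replicate wells show activity change below -50%, luminescence cut by over half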;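 also: luciferase reports HSF-1 transcriptional activity via heat shock element; 0% = median of DMSO wells and -100% = zero luminescence signal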
# Lmaj promast – inhibitors of Leishmania major promastigote growth | 9% of 200,000 active | inhibition, % at 10 µM | Leishmania major promastigotes, resazurin fluorescence viability | AID 1063; in the data active = inhibition above about 50%;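 also: promastigotes grown with compound for 44 hours at 28 °C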
# T cruzi repl – T. cruzi replication inhibition; T. cruzi beta-gal in NIH3T3, luminescence, 90 h; inhibition, % (test concentration not listed); AID 1885; 1.4% of 300,000 active;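 active = mean inhibition across valid replicates above about 55%, limit read from the data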;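 also: signal also drops with host cell toxicity which is not excluded here; 0% = plate median of DMSO wells and 100% = zero luminescence signal; higher percent means less beta-gal luminescence so fewer parasites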
#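 System: mouse NIH/3T3 fibroblasts infected with β-gal-expressing T. cruzi Tulahuen C4 / Input: NIH/3T3 cells, 5,000 per well / Buffer or medium: Low-serum DMEM with 2% FBS / Probe or stimulus: 5000 reporter trypomastigotes per well / Schedule: ≥90 h infection period, 3 h prior cell attachment / Measured by: GalScreen luminescence, 60 min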
# * marks the source's active call; other numbers are inactive results; u = inconclusive; x = no result given. This is one part of a sample in which hits are shown more often than they occur.
SMILES,HSF1 activator,Hsp70 act,HSF1 inh,Lmaj promast,T cruzi repl
COc1ccccc1C(=O)O/N=C(\c1ccccc1)c1ccncc1,7,0,-2,1,-2
COc1ccc(NS(=O)(=O)c2cccc(NC(=O)NCCCl)c2)cc1,-4,0,0,71*,-3
CCN(CC)c1ccc2c(Cl)c(Br)c(=O)oc2c1,326*,-1,280,69*,59*
C=CCNC(=S)N/N=C/c1ccc(-c2ccc(OC)cc2)o1,40,0,28,11,91*
O=C(NCCN1CCc2ccccc2C1)C1CCN(S(=O)(=O)N2CCCCC2)CC1,-8,0,-2,81*,5
CCc1cc2c(=O)[nH]c(-c3ccccn3)nc2s1,215*,0,133,99*,60*
CN(C)c1ccc(/C=C2\SC(=S)N(Nc3ncc(C(F)(F)F)cc3Cl)C2=O)cc1,-5,0,7,-1,-7
COc1ccc2cc(C(C)C(=O)Nc3cccc(S(=O)(=O)N(C)C)c3)ccc2c1 (stereo not given),16,x,0,x,15
CCOC(=O)CNC(=O)Cn1cnc2c(nnn2-c2ccccc2)c1=O,9,x,-6,x,-10
Cc1ccc(/C(N)=N/OC(=O)CSc2ccccc2)cc1,62*,0,45,-7,4
COc1ccccc1N1CCN(C(=O)c2ccc3c(Cl)c4c(nc3c2)CCCC4)CC1,40,0,25,10,-29
Nc1ncnc2oc(-c3ccco3)c(-c3ccco3)c12,-63,0,-53*,52*,-10
Cn1c(SCC(=O)Nc2ccc(C(N)=O)cc2)nnc1-c1cccs1,-11,x,-5,x,-7
COc1ccccc1N1CCN(C(=O)C2CCN(C(=O)c3ccc(C(C)(C)C)cc3)CC2)CC1,28,x,15,x,5
CSc1ccc(NC(=O)Nc2cc(C)ccn2)cc1,12,x,-6,x,6
O=C(NC(=S)NNC(=O)c1cnccn1)c1ccc(F)cc1,8,0,0,100*,43
C/C(=N\NC(=O)CCCNc1ccc(C)cc1)c1ccccn1,-3,0,-12,98*,35
O=c1nc(Nc2ccc(Br)cc2)sc2ccc([N+](=O)[O-])cc12,-4,x,-1,x,12
COc1cccc(CNc2ccc(F)c(Cl)c2)c1O,75*,0,61,-1,-9
Cc1[nH]c2ccccc2c1/C=N/Nc1nc2ccccc2[nH]1,403*,x,337,x,u
O=S(=O)(c1ccc2c(c1)OCCO2)N1CCN(Cc2ccc3c(c2)OCO3)CC1,-6,0,-5,73*,13
COc1ccccc1C(=O)NNC(=O)C(=O)N1CCCCC1,6,x,5,x,-22
Cc1cc(C)c2nc(NC(=O)[C@@H](NC(=O)c3cccc(S(=O)(=O)N4CCOCC4)c3)C(C)C)sc2c1,7,0,10,97*,24
O=C(CCN1CCOCC1)c1ccc(Cl)cc1,-2,0,0,72*,75*
COCCC(=O)N(Cc1ccc2c(c1)OCO2)C(C(=O)NC1CCCCC1)c1ccncc1 (stereo not given),1,0,-1,-3,17
SMILES,HSF1 activator,Hsp70 act,HSF1 inh,Lmaj promast,T cruzi repl
C=CCSc1nnc(C)c(/C=C/Nc2ccc(Cl)cc2)n1,17,0,11,23,24
Cc1ccc(-n2nc3c(c2NC(=O)c2cccs2)CS(=O)(=O)C3)c(C)c1,-8,x,-5,x,-16
COc1cc(NC(=O)c2cccc(C)c2)ccc1NC(=O)c1cc2ccccc2o1,-37,x,-35,x,-1
O=C(O)C1CC=CCC1C(=O)Nc1ccccc1 (stereo not given),12,0,-2,-8,-10
COc1cccc(CNS(=O)(=O)c2c(C)nc3sccn3c2=O)c1,8,x,1,x,-6
C=C(C)C1CC=C(CN2CC(C)OC(C)C2)CC1 (stereo not given),-5,0,-8,88*,7
c1ccc(-c2nnnc3ccccc23)cc1,2,0,1,2,-24
COc1cccc(CN2CCC(Oc3ccc(C(=O)N4CCCCC4)cc3)CC2)c1O,-8,x,0,x,6
Cc1[nH]c2ccccc2c1C(=O)CN1CCN(c2ccc(Cl)cc2)CC1,5,x,9,x,36
COc1cccc(N=CC2=C(O)CCCC2=O)c1,21,0,8,-1,-1
CS(=O)(=O)N(CC(=O)Nc1ccccc1Sc1ccccc1)c1ccc(F)cc1,26,0,21,76*,30
Cc1ccc(C(=O)C(C)OC(=O)CN2C(=O)NC3(CCCC3)C2=O)cc1C (stereo not given),-2,x,-5,x,-4
Cn1c2ccccc2c2nnc(N/N=C/c3ccc(O)cc3)nc21,18,x,-1,x,4
O=C(CSc1ccc(F)cc1)Nc1ccc(Br)cc1,102*,0,47,8,-18
Cc1ccc(-n2c(C)cc(C(=O)COC(=O)C3=NNC(=O)CC3)c2C)cc1,-14,0,-13,95*,7
CCn1c2ccccc2c2cc(/C=N/NC(=O)c3ccc(O)cc3)ccc21,31,0,16,67*,29
CCOCCCn1c(SC(C(=O)Nc2cc(C)ccc2C)c2ccccc2)nnc1-c1ccc(Cl)cc1 (stereo not given),24,0,9,61*,31
CCc1nnc(NC(=O)c2nc(S(=O)(=O)Cc3cccc(C)c3)ncc2Cl)s1,-74,x,-65*,x,13
O=C(NCCN1CCOCC1)c1ccc(F)cc1,-2,0,-1,-5,-23
O=C(CCNc1cccc(Cl)c1)c1ccco1,13,0,11,83*,-3
CCn1c2ccccc2c2cc(CN3CCN(S(=O)(=O)Cc4ccccc4)CC3)ccc21,14,0,8,55*,36
CC(C)(C)c1ccc(C(=O)Nc2ccc(F)cc2)s1,78*,x,34,x,15
NC(N)=N/N=C/c1ccc(OCc2ccccc2Cl)cc1,23,0,6,101*,69*
COc1cccc(C(C(=O)NC2CCCC2)N(C(=O)c2ccco2)c2ccc(C(C)=O)cc2)c1OC (stereo not given),-4,x,-1,x,6
Cc1ccc(O)c(C(=O)c2cc(C#N)c(=O)n(Cc3ccccc3)c2)c1,-3,0,0,12,-1
SMILES,HSF1 activator,Hsp70 act,HSF1 inh,Lmaj promast,T cruzi repl
COc1ccc(Nc2ccnc(Nc3ccc(OC)cc3)n2)cc1,31,0,19,100*,46
CC1=C(C(=O)Nc2ccc(C)cc2)C(c2ccc(C)o2)C2=C(CC(C)(C)CC2=O)N1 (stereo not given),-71,0,-62*,3,10
O=C(N/N=C/c1ccccn1)c1cc(-c2ccc(Br)cc2)nc2ccccc12,169*,x,174,x,50
Clc1cccc(-c2ccc(CNCCCN3CCOCC3)o2)c1,18,0,24,77*,42
COCCn1nnnc1CN(CCc1ccccc1)Cc1cc2ccc(C)cc2[nH]c1=O,18,0,8,100*,35
CC(C)(C)NC(=O)CN(C(=O)CS(=O)CC(=O)Nc1ccc(F)cc1)c1ccc2c(c1)OCCO2 (stereo not given),-14,0,2,-8,4
O=c1c2c(nc3n1CCCCC3)sc1c(O)c(Br)ccc12,-46,0,-42,-6,13

# Compound activity (PubChem BioAssay)
